pIC50: −log10 of the molar value. Active and inactive are the calls of the source. No cut-off for these calls is given here.
Legend:
Tubulin (Sus scrofa) [1] = target: T1, Tubulin (Sus scrofa) (UniProt P02554+P02550); details: 2 to 3 uM
HeLa [2] = test: Antimitotic activity in human HeLa cells assessed as abberent multiple spindle asters at 5 uM by indirect immunofluorescence assay relative to vehicle-treated control; format: functional, cell-based
Outline: (§1)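 HeLa cells grown in basal medium Eagle with Earle's salts, 10% FBS and 25−50 μg/mL gentamicin, given vehicle or 5 μM compound. Cell cycle distribution read by flow cytometry. Mitotic spindle shape viewed by indirect immunofluorescence of tubulin.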

HeLa [3] = test: Cell cycle arrest in human HeLa cells assessed as accumulation at G2/M phase at 5 uM by flow cytometry; format: functional, cell-based
Outline: as §1

SK-OV-3 [4] = test: Resistance ratio of IC50 for human SKOV3 cells expressing MDR1 to IC50 for human SKOV3 cells; format: functional
Outline: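 Relative resistance = SRB-assay IC50 in Pgp-overexpressing SK-OV-3/MDR-1-6/6 divided by IC50 in parental SK-OV-3. Both lines were grown in basal medium Eagle with Earle's salts, 10% FBS and 25−50 μg/mL gentamicin.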

Tubulin (Sus scrofa) [5] = target: T1, Tubulin (Sus scrofa); test: Displacement of colchicine from purified pig brain tubulin by fluorescence assay in presence of GTP
Outline: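 Purified tubulin mixed with colchicine and GTP, plus a range of compound concentrations. Colchicine bound to tubulin fluoresces, so displacement is read as loss of that fluorescence. CA-4 used as positive control; 3 replicates, standard deviations.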

SK-OV-3 [6] = test: Cytotoxicity against human SKOV3 cells expressing MDR1 after 72 hrs by SRB assay; details: SK-OV-3, 72 h
HeLa [7] = test: Resistance ratio of IC50 for human HeLa cells expressing beta3-tubulin containing alanine residue at […] to IC50 for human HeLa cells; format: functional
Outline: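 Relative resistance = SRB-assay IC50 in WTβIII cells divided by IC50 in parental HeLa. Both lines were grown in basal medium Eagle with Earle's salts, 10% FBS and 25−50 μg/mL gentamicin.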

Tubulin (Sus scrofa) [8] = target: T1, Tubulin (Sus scrofa); test: Inhibition of purified pig brain tubulin polymerization at 25 uM by spectrophotometry
Outline: (§2)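 Purified porcine brain tubulin with GTP in glycerol buffer, given vehicle or 10 or 25 μM compound. Assembly followed as turbidity, absorbance at 340 nm over time. Rate and extent of polymerization compared with vehicle.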

HeLa [9] = test: Cytotoxicity against human HeLa cells after 72 hrs by SRB assay
HeLa [10] = test: Cytotoxicity against human HeLa cells expressing beta3-tubulin containing alanine residue at 277 after 72 hrs by SRB assay
SK-OV-3 [11] = test: Cytotoxicity against human SKOV3 cells after 72 hrs by SRB assay; details: SK-OV-3, 72 h
Tubulin (Sus scrofa) [12] = target: T1, Tubulin (Sus scrofa); test: Inhibition of purified pig brain tubulin polymerization by spectrophotometry
Outline: as §2

T1 sequence (P02550 whole entry, looked up): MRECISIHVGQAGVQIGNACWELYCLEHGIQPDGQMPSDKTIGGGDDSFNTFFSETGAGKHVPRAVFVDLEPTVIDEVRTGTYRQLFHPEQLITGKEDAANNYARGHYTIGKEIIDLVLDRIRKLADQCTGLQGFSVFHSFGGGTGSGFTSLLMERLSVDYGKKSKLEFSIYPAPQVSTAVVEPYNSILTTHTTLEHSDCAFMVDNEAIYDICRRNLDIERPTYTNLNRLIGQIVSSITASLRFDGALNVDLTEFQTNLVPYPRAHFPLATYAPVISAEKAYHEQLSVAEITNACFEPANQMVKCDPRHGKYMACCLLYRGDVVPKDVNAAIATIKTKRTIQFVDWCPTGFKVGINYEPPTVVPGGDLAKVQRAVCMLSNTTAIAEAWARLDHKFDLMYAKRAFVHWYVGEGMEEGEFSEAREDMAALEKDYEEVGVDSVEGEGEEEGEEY
T1 sequence (P02554 whole entry, looked up): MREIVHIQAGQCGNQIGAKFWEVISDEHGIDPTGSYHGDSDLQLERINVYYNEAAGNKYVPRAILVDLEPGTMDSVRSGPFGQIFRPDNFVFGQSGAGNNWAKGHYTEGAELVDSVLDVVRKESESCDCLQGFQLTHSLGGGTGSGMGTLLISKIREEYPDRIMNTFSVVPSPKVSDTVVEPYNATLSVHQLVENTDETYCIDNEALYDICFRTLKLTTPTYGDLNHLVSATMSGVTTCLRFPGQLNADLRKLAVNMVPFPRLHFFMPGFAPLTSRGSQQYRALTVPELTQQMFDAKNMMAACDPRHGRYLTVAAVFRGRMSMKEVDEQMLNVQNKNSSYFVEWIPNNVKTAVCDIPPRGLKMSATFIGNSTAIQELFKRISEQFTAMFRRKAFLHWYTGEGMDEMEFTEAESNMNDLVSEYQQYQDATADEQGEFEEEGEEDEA

inhibition (Tubulin (Sus scrofa) [1]) | inhibition (Tubulin (Sus scrofa) [5]) | inhibition (Tubulin (Sus scrofa) [8]) | inhibition (Tubulin (Sus scrofa) [12]) | Compound | Activity (HeLa [2]) | Activity (HeLa [3]) | Ratio IC50 (SK-OV-3 [4]) | pIC50 (SK-OV-3 [6]) | Ratio IC50 (HeLa [7]) | pIC50 (HeLa [9]) | pIC50 (HeLa [10]) | pIC50 (SK-OV-3 [11])
50% | – | – | – | COc1ccc(/C=C\c2cc(OC)c(OC)c(OC)c2)cc1O | – | – | – | – | – | – | – | –
– | Dose-dependent effect | 50% | Dose-dependent effect | COc1cc(OC)c(CCC(=O)c2ccc(OC)c(O)c2)c(OC)c1 | Active | Active | 2.7 | 5.65 | 1.2 | 6.24 | 6.16 | 6.09
– | – | – | – | CC(=O)O[C@@H]1[C@H]2[C@H]3[C@H]([C@H](OC(C)=O)[C@H](OC(C)=O)[C@]2(C)[C@@H]2[C@@H]1[C@]1(C)C(=C[C@H]2C)OC(=O)[C@@]1(C)O)[C@]1(C)[C@H](C[C@@H]2O[C@@H]2[C@@H]1OC(C)=O)C(=O)[C@@H]3O | Active | Active | – | – | – | – | – | –

From ChEMBL document CHEMBL3120152, “The bat flower: a source of microtubule-destabilizing and -stabilizing compounds with synergistic antiproliferative actions” (J Nat Prod, 2013)
